# From PubChem
# Runt-CBFb FRET = Runt domain-CBFb interaction inhibition | Q01196+Q13951 | Cerulean-Runt/Venus-CBFb FRET ratio 530/480, 1 h | inhibition, % at 20 µM | 220,000 compounds, 0.46% hits | AID 1496;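 active = inhibition over about 50% at 20 µM in the single-dose screen, limit read from the data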;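 also: 0% = DMSO wells and 100% = excess unlabeled CBFb competitor control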
# Target sequence (Q01196 whole entry, looked up, the tested form may be a part): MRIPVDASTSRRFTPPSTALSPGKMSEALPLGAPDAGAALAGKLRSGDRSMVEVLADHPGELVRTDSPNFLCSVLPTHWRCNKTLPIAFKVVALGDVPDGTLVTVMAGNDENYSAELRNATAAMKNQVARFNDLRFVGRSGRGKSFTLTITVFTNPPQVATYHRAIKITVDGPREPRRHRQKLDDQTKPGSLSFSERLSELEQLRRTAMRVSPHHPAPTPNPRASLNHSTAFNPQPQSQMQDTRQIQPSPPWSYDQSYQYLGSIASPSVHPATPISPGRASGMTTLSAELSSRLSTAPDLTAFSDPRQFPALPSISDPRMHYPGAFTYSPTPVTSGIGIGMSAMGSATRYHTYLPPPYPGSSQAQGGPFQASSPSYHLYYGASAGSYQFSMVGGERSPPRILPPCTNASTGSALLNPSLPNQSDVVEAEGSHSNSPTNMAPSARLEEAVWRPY
# Target sequence (Q13951 whole entry, looked up, the tested form may be a part): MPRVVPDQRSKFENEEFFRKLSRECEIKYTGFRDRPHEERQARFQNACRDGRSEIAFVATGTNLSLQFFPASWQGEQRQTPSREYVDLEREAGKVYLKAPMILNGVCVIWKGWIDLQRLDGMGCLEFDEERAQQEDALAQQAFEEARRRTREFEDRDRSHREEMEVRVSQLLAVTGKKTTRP
#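 Measured by: fluorescence energy transfer, 422 nm excitation, 530/480 nm emission; test system: Cerulean-tagged RUNX1 Runt domain (FRET donor) fusion protein; buffer or medium: Tris pH 7.5 buffer with BSA; compound: one dose, 20 µM compound, 1% DMSO; times: two 1 h room-temperature incubations shielded from light; benchmarks: unlabeled CBFb 5 µM, positive control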
# RanGTP-Imp inh = disruptors of Ran-importin-beta complex formation – biochemical, FRET, CFP-Ran, YFP-importin-beta, homogeneous, primary screen; cell-free CFP-Ran/YFP-importin-beta FRET ratio; inhibition, % (test concentration not listed); 300,000 compounds, 1.1% hits; AID 2216;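 active = more than half of the replicate wells show a fall in the fluorescence ratio signal beyond about 16%, limit read from the data, passing the limit was not always enough; inconclusive = exactly half of the replicate wells pass the set limit; inactive = fewer than half of replicates pass the limit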;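 also: 0% = DMSO wells and 100% = Ran loaded with GDP instead of GTP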
# Hck-Nef inh = blocks Nef-activated human Hck kinase; P08631; Recombinant Hck-YEEI plus Nef, Z-Lyte FRET kinase assay; inhibition, % at 20 µM; 220,000 compounds, 0.68% hits; AID 463187;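 active = Hck-Nef kinase inhibition above about 50%, limit read from the data; inactive = inhibition below that limit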;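 also: 0% = DMSO with Hck plus Nef and 100% = Hck alone without Nef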
# Runt-SMMHC FRET = inhibitors of human RUNX1 Runt domain binding to CBFb-SMMHC; Q01196+Q13951; Cerulean-Runt/Venus-CBFb-SMMHC FRET ratio 530/480, 1 h; inhibition, % at 20 µM; 220,000 compounds, 0.74% hits;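 active = mean inhibition across duplicate retests at 20 µM reaching about 50%, limit read from the data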;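 also: 0% = DMSO wells and 100% = wells with excess untagged CBFb-SMMHC; inhibitors lower the FRET ratio by blocking Runt binding to CBFb-SMMHC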
# Numbers without * were called inactive; ? = inconclusive; · = not tested or not shown. This is a sample that favours compounds with a hit; in the whole collection about 1.7% have one here.
SMILES,Runt-CBFb FRET,RanGTP-Imp inh,Hck-Nef inh,Runt-SMMHC FRET
CCCOC(=O)C1=C(C)NC2=C(C(=O)CC(C)(C)C2)C1c1ccc(N(C)C)cc1 (centres undefined),2.5,4.6,3.8,11.8
CC(C)COC(=O)/C(C#N)=C/c1c[nH]c2ccccc12,24.2,2.3,2.4,50.8*
Cc1cc(C)cc(OCc2nnc(SCC(=O)OC(C)C)o2)c1,-1.3,-4.4,3.0,-4.9
O=Cc1coc2c(ccc3ccccc32)c1=O,·,37.0*,·,·
O=C(CNC(=O)c1ccc2c(c1)S(=O)(=O)N=C1CCCCCN12)Nc1ccc(F)c(F)c1,·,-1.9,·,·
O=C1CCC[C@H]2c3[nH]c4ccccc4c3CCN12,·,3.3,·,·
CCCc1cc(C(=O)N2CCN(c3ccc(C(F)(F)F)cn3)CC2)sc1C,·,-2.5,·,·
CCOC(=O)c1c(NC(=S)Nc2ccccc2)sc2c1CCN(CCc1ccccc1)C2,94.3*,·,10.4,85.5
CCOC(=O)C1=C(C)NC2=C(C(=O)C(C(=O)OCC)C(c3ccco3)C2)C1c1ccccn1 (centres undefined),20.9,31.6*,16.8,38.5
N#C/C(=C\c1ccc(OCCN2CCOCC2)cc1)C(=O)Nc1ccccc1,·,2.2,·,·
Cc1ccc2oc(-c3ccc(NC(=O)c4ccc5c(c4)OCO5)cc3)nc2c1,67.3*,1.6,26.4,-9.9
Cc1ccc(/C=C2/SC(=O)NC2=S)o1,26.4,·,40.0,58.9*
Cc1nnc(SCC(=O)N2CCN(c3ccccc3)CC2)n(N)c1=O,1.5,1.8,-0.8,-0.5
Cc1sc(NC(=O)C2CCCCC2)c(C#N)c1-c1ccccc1,1.7,0.7,1.3,-3.9
N#Cc1cc(Oc2cccc3cccnc23)c(-n2nnc3ccccc32)cc1C#N,-21.1,21.3*,0.5,-62.1
CCC(=O)Nc1nc(-c2ccc3c(c2)OCCO3)cs1,-0.9,7.1,2.6,-1.0
COc1ccc(CNC(=O)c2cc3c(=O)n4cccc(C)c4nc3n(CC3CCCO3)c2=N)cc1 (centres undefined),·,76.7*,·,·
Cc1nc2ccccc2c(=O)n1NC(=O)COc1ccccc1,1.1,-4.8,-5.3,-1.5
CCOC(=O)c1c(NC(C)=O)sc2c1CCN(Cc1ccccc1)C2,·,86.7*,·,·
COc1ccc2oc(=O)c(C(=O)NCc3ccccc3)cc2c1,·,-2.3,·,·
COC(=O)c1c(N)n(CCCN2CCOCC2)c2nc3ccccc3nc12,65.9*,20.7*,27.9,129.6*
C/C(=N/NC(=O)c1ccncc1)c1ccccc1,·,3.2,·,·
CC(C)c1nnc(NC(=O)Cc2cccs2)s1,-2.0,2.1,-6.1,3.3
COc1cc(/C=N/NC(=O)c2sc3nc(C)cc(C)c3c2N)ccc1O,20.0,?,51.5*,31.6
COCCN(CCOC)c1cc(C)c(C#N)c2nc3ccccc3n12,52.9*,57.4*,6.1,62.6*
SMILES,Runt-CBFb FRET,RanGTP-Imp inh,Hck-Nef inh,Runt-SMMHC FRET
Cc1nn(C(C)C(=O)NCc2cccs2)c(C)c1[N+](=O)[O-] (centres undefined),0.4,3.0,-13.0,-1.9
OCCCc1nc2n(n1)C(c1ccccc1Cl)C=C(c1cccs1)N2 (centres undefined),19.3,34.0*,-2.6,77.6*
CC(=O)N1N=C(c2ccccc2O)CC1c1cccs1 (centres undefined),·,1.0,·,·
OCCNc1nc(-c2ccccc2)c2ccccc2n1,9.5,0.8,8.4,10.5
O=C(CN1C(=O)COc2ccc(S(=O)(=O)N3CCCCC3)cc21)NCc1ccc(Cl)cc1,·,0.7,·,·
NC(=O)c1nn(-c2ccccc2)c(=O)cc1O,-1.4,-0.7,-0.4,6.6
COCCn1c(=N)c(C(=O)NCCc2ccc(OC)cc2)cc2c(=O)n3cccc(C)c3nc21,108.5*,77.6*,12.7,113.7*
COc1ccccc1NC(=S)c1ccccc1,33.9,-2.1,0.8,22.5
Oc1ccc(N=C/C=C/c2ccc(Br)cc2)cc1-c1nc2ccccc2s1,33.5,38.4*,3.3,35.6
CCCn1nc(NC(=O)c2cccs2)c2cc3cc(OC)ccc3nc21,63.2*,106.3*,6.7,62.6*
CCCCn1nc(NC(=O)c2cccs2)c2cc3cc(OC)ccc3nc21,67.0*,128.7*,36.9,77.6*
O=c1[nH]c(N/N=C\c2ccc3c(c2)OCO3)nc2ccccc12,36.6,16.0*,21.2,15.9
O=c1c2ccccc2oc2cc(NCCCn3ccnc3)ccc12,·,58.2*,·,·
CCSc1n[nH]c2nc3c(c(=O)n12)C1(CCCC1)Cc1ccccc1-3,22.0,12.0,10.4,62.0*
CCOC(=O)c1nnn2c1nc(SCC(C)=O)c1ccccc12,-0.4,-8.8,12.6,-0.5
CCCn1c(NCc2cc(C)ccc2O)nc2ccccc21,2.0,27.6*,2.5,0.2
CSc1nccc(N/N=C/c2ccccc2)n1,·,0.3,·,·
N#Cc1c2ccc(OCC(N)=O)cc2n2ccccc12,19.9,55.0*,-59.6,86.0*
CCOC(=O)c1c[nH]c2nc(C)ccc2c1=O,7.1,24.0*,9.9,30.0
COc1cc(S(=O)(=O)Nc2cccc(C)c2)ccc1NC(=O)c1ccncc1,15.7,0.4,3.3,-5.5
COCCn1nnnc1C(C(C)C)N1CCCC(C)C1 (centres undefined),1.1,-4.6,17.5,2.6
O=C(CSc1nc(=O)n2cc(Cl)ccc2n1)Nc1cccc2ccccc12,·,-5.3,·,·
CCOC(=O)c1c(NC(=O)/C=C/C(=O)O)sc(C)c1-c1ccc(C)c(C)c1,1.3,7.7,29.8,-5.4
O=c1oc2ccc3ccccc3c2cc1-c1nc2ccccc2o1,·,126.0*,-0.1,·
O=C(O)c1cc(-c2ccc(/C=C3\NC(=O)N(c4ccc(Cl)cc4)C3=O)o2)ccc1Cl,18.0,8.8,8.4,81.1*
SMILES,Runt-CBFb FRET,RanGTP-Imp inh,Hck-Nef inh,Runt-SMMHC FRET
O=C1OC(/C=C/c2ccc(Cl)cc2)=NC/1=C/c1ccco1,10.1,0.4,15.2,-42.9
Nc1c(C(=O)NCc2ccccc2)c2nc3ccccc3nc2n1CCCN1CCOCC1,78.6*,100.9*,40.2,76.0*
O=C(N/N=C/c1ccc(OCC(=O)N2CCOCC2)cc1)c1ccccc1Cl,1.9,-2.9,2.5,-3.0
C1=C(c2ccco2)N2CCN=C2S1,·,0.2,·,·
CC1=NN(C(=O)COc2ccc(C)c(C)c2)C(O)(c2ccccc2)C1 (centres undefined),1.3,22.0*,2.7,1.0
COC(=O)c1cc2c(ccc3ccccc32)oc1=O,·,84.3*,·,·
Cn1cc(/C=N\NC(=O)C2COc3ccccc3O2)c2ccccc21 (centres undefined),0.8,2.1,1.7,1.9
CCN(CC)c1ccc2ccc(=O)oc2c1,38.7,95.5*,113.6*,91.5*
CCOc1ccc(-c2csc(NC(=O)CSCC(=O)O)n2)c2ccccc12,27.2,0.3,16.0,97.4*
CCCNC(=O)c1ccc(N2CCC3(CC2)CC(c2ccccc2)=NO3)c(NC(=O)Cc2ccc(F)cc2)c1,·,8.0,·,·
COc1cccc(C2C3=C(CC(C)(C)CC3=O)Nc3n[nH]c(C)c32)c1 (centres undefined),-1.7,-4.6,20.1,-8.8
